Ratio data for one molecule are collected here from ChEMBL document CHEMBL1150273, “Aza-peptidyl Michael acceptors. A new class of potent and selective inhibitors of asparaginyl endopeptidases (legumains) from evolutionarily diverse pathogens” (J Med Chem, 2008).

The target of this test is T1, Legumain (Homo sapiens) (UniProt Q99538).
T1 sequence (whole entry): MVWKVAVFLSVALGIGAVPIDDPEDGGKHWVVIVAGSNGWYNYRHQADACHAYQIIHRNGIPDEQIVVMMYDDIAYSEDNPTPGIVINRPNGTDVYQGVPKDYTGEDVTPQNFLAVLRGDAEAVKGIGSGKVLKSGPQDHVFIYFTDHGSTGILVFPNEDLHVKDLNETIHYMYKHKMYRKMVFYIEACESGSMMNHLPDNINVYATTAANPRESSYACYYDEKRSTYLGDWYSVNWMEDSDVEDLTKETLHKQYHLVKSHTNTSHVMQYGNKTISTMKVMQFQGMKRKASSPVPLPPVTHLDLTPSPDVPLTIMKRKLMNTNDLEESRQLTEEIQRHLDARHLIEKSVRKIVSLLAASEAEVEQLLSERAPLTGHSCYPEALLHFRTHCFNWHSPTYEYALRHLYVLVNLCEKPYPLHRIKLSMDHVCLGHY
The test can be described thus: Inhibition of human AE assessed as ratio of pseudo-first-order inhibition rate constant to inhibitor concentration. Put shortly: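 Human AE; inhibitor and substrate incubated at 25 °C in 20 mM citric acid, 60 mM Na2HPO4, 1 mM EDTA, 0.1% CHAPS, pH 5.8 before enzyme addition.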

On to `Cc1ccc(C)c(C(=O)OCC(=O)[C@H](CC(N)=O)NC(=O)OCc2ccccc2)c1`, for which the Ratio came out at 109000 M⁻¹ s⁻¹.
